Reference: ChEMBL document CHEMBL4177577, “Lipophilic methylene violet analogues as modulators of mitochondrial function and dysfunction” (Bioorg Med Chem, 2017)
Active and inactive are the calls of the source. The calls are words filed in the database; no cut-off is given here.

Tests used:
[1] = Cytotoxicity in human Friedreich's ataxia lymphocytes assessed as reduction in cell viability at 2.5 uM incubated for 48 hrs by Live/Dead cell viability assay; format: cell-based; settings: friedreich's ataxia lymphocyte
Procedure, shortened: (§1)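 FRDA lymphocytes (5×10^5 cells/mL) were kept in glucose-free medium (25 mM galactose) with compound at 37 °C and 5% CO₂ for 24 or 48 h. Cells were washed, stained with 0.1 μM calcein AM (live) and 0.2 μM EthD-1 (dead) for 15 min at 37 °C and analysed by flow cytometry (10,000 events). Duplicates were run in two independent runs.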

[2] = system: Friedreich's ataxia lymphocyte; experiment: Inhibition of ROS generation in human Friedreich's ataxia lymphocytes at 250 and 2500 nM incubated for 16 hrs by DCFH-DA staining based FACS method; format: functional, cell-based
Procedure, shortened: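 FRDA lymphocytes (GM15850; 5×10^5 cells/mL) were pretreated with compound for 16 h at 37 °C, then exposed to 5 mM diethyl maleate for 80 min to deplete glutathione. Cells were loaded with 10 μM DCFH-DA in PBS with 20 mM glucose for 25 min at 37 °C and DCF was read by flow cytometry (10,000 events). Median fluorescence is given as % of the DEM-treated control; duplicates in two runs.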

[3] = system: Friedreich's ataxia lymphocyte; experiment: Cytoprotection against rotenone-induced cytotoxicity in human Friedreich's ataxia lymphocytes assessed as increase in cell viability at 0.25 and 2.5 uM pre-incubated for 12 hrs in glucose-free media followed by rotenone challenge for 24 hrs by Live/Dead cell viability assay; format: functional, cell-based
Procedure, shortened: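 FRDA lymphocytes (5×10^5 cells/mL) in glucose-free medium with 25 mM galactose were pretreated with compounds at 37 °C, then exposed to 50 nM rotenone for 24 h. Cells were stained with 0.1 μM calcein AM and 0.2 μM EthD-1 for 15 min at 37 °C and run on flow cytometry (10,000 events). Live cells are given as % of control; two independent runs in duplicate.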

[4] = Induction of mitochondrial membrane potential preservation in human Friedreich's ataxia lymphocytes assessed as JC1 dye aggregates level at 5 uM pre-incubated for 16 hrs by JC1 staining based assay (reference value: 69.8%)
[5] = Induction of mitochondrial membrane potential preservation in human Friedreich's ataxia lymphocytes assessed as JC1 dye monomer level at 5 uM pre-incubated for 16 hrs by JC1 staining based assay (reference value: 10.1%)
[6] = system: Friedreich's ataxia fibroblast (Homo sapiens); experiment: Cytoprotection against buthionine sulfoximine-induced cytotoxicity in human Friedreich's ataxia fibroblasts assessed as increase in cell viability at 25 to 1000 nM pre-incubated before buthionine sulfoximine challenge for 48 hrs by Live/Dead cell viability assay
[7] = Cytotoxicity in human Friedreich's ataxia lymphocytes assessed as reduction in cell viability at 2.5 uM incubated for 24 hrs by Live/Dead cell viability assay; format: cell-based; settings: friedreich's ataxia lymphocyte; procedure, shortened: as §1
[8] = system: Friedreich's ataxia lymphocyte; experiment: Effect on ATP level in human Friedreich's ataxia lymphocytes at 100 to 5000 nM incubated for 24 hrs by luminescence based assay; format: functional, cell-based
Procedure, shortened: (§2)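 Lymphocytes (2×10^5 cells/mL) were treated with compound at final 0.1, 0.5 or 5 μM (DMSO <0.5%) in glucose-free medium (25 mM galactose) for 24 h at 37 °C. Total intracellular ATP was read by a bioluminescence kit and given as % of untreated control. Data are the mean of at least three independent experiments.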

[9] = system: Friedreich's ataxia lymphocyte; experiment: Increase in ATP level in human Friedreich's ataxia lymphocytes at 0.5 uM incubated for 24 hrs by luminescence based assay; format: functional, cell-based; procedure, shortened: as §2
[10] = system: Friedreich's ataxia lymphocyte; experiment: Increase in ATP level in human Friedreich's ataxia lymphocytes at 0.1 uM incubated for 24 hrs by luminescence based assay; format: functional, cell-based; procedure, shortened: as §2
[11] = Reduction in ATP level in human Friedreich's ataxia lymphocytes at 5 uM incubated for 24 hrs by luminescence based assay; format: ADME, cell-based; settings: friedreich's ataxia lymphocyte; procedure, shortened: as §2
[12] = species on record: Bos taurus; experiment: Effect on NADH-ubiquinone oxidoreductase in bovine heart submitochondrial particles assessed as induction of electron flow from complex-1 by measuring NADH oxidation at 5 uM in presence of 50 nM rotenone using NADH and coenzyme Q1 by spectrophotomery
Procedure, shortened: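 Submitochondrial particles (30 μg/mL) were preincubated 5 min at 30 °C with compound in 50 mM phosphate buffer, pH 7.4, with 0.25 M sucrose, 1 mM MgCl₂, 2 μM antimycin A and 2 mM KCN. The reaction was started with 75 μM NADH plus 15 μM coenzyme Q₁, and NADH loss was followed at 340 nm. Values are the mean of two independent experiments in duplicate.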

[13] = system: Friedreich's ataxia lymphocyte; experiment: Effect on ATP level in human Friedreich's ataxia lymphocytes at 100 nM incubated for 24 hrs by luminescence based assay; format: functional, cell-based; procedure, shortened: as §2

For `CCCCCCCCCCN(CCCCCCCCCC)c1ccc2nc3ccc(=O)cc-3sc2c1`, the Activity [1] was “Non-Toxic”, the “ROS generation inhibition (qualitative)” value [2] was “Active” and the Activity [3] was “Active”. The Activity [4] was 85.7%, the Activity [5] was 14.3% and the Activity [6] was “Dose-dependent effect”. The Activity [7] was “Non-Toxic” and the Activity [8] was “inactive”.
With `CN(C)c1ccc2nc3ccc(N(C)C)cc3[s+]c2c1.[Cl-]` [METHYLENE BLUE ANHYDROUS] the Activity [1] was “Toxic”, the Activity [4] was 41.7% and the Activity [5] was 58.1%. For the same molecule, the Activity [7] was “Toxic”.
In the case of `CCCCCCCCCCCCCCCN(CCCCCCCCCCCCCCC)c1ccc2nc3ccc(=O)cc-3sc2c1`, the Activity [1] was “Non-Toxic”, the “ROS generation inhibition (qualitative)” value [2] was “Active” and the Activity [3] was “Active”. The Activity [4] was 88.2%, the Activity [5] was 11.7% and the Activity [6] was “Dose-dependent effect”. The Activity [7] was “Non-Toxic” and the Activity [8] was “inactive”.
With `CCCCCCCCCCCCCCCN(CCCC)c1ccc2nc3ccc(=O)cc-3sc2c1` the Activity [1] was “Non-Toxic”, the Activity [9] was “Active” and the “ROS generation inhibition (qualitative)” value [2] was “Dose-dependent effect”. The Activity [10] was “Active”, the Activity [3] was “Active” and the Activity [4] was 89.3%. For the same molecule, the Activity [5] was 10.6%, the Activity [6] was “Dose-dependent effect” and the Activity [7] was “Non-Toxic”. The Activity [11] was “Toxic” and the Activity [12] was “Active”.
In the case of `CCCCN(CCCC)c1ccc2nc3ccc(=O)cc-3sc2c1`, the Activity [1] was “Toxic”, the “ROS generation inhibition (qualitative)” value [2] was “Active” and the Activity [3] was “Active”. For the same molecule, the Activity [4] was 74.2%, the Activity [13] was “inactive” and the Activity [5] was 25.6%. For the same molecule, the Activity [6] was “Dose-dependent effect”.
In the case of `CN(C)c1ccc(C(=C2C=CC(=[N+](C)C)C=C2)c2ccc(N(C)C)cc2)cc1.[Cl-]` [GENTIAN VIOLET], the “ROS generation inhibition (qualitative)” value [2] was “Active”, the Activity [3] was “Active” and the Activity [4] was 72.6%. The Activity [13] was “inactive”, the Activity [5] was 27.3% and the Activity [12] was “Active”.
With `CCCCCCCCCCCCCCCN(C)c1ccc2nc3ccc(=O)cc-3sc2c1` the Activity [1] was “Non-Toxic”, the Activity [9] was “Active” and the “ROS generation inhibition (qualitative)” value [2] was “Dose-dependent effect”. The Activity [10] was “Active”, the Activity [3] was “Active” and the Activity [4] was 85.2%. The Activity [5] was 14.7%, the Activity [6] was “Dose-dependent effect” and the Activity [7] was “Non-Toxic”. The Activity [11] was “Toxic”.
With `CN(C)c1ccc2nc3ccc(=[N+](C)C)cc-3sc2c1` the Activity [3] was “Active”, the Activity [13] was “inactive” and the Activity [12] was “Active”.
